Assay results as given in paper PMC6541390 (Biochemistry, 2010).
Several values for one entry are separate records, joined by “and”; a condition that tells them apart may be missing. Equal values may be shown once. Read-outs that look alike come from different tables or passages of the source.

Legend:
[1] = molecular target: T1, Escherichia coli biotin synthase (BS) (Escherichia coli, UniProt P12996); assay: Screen for BS inhibition by products and product-related compounds; assay type: biochemical; conditions: for inhibition of BS in the screen: inhibitor 500 μM alone, AdoMet 100 μM, BS 25 μM, 30 min, 37 °C
T1 sequence (P12996 whole entry): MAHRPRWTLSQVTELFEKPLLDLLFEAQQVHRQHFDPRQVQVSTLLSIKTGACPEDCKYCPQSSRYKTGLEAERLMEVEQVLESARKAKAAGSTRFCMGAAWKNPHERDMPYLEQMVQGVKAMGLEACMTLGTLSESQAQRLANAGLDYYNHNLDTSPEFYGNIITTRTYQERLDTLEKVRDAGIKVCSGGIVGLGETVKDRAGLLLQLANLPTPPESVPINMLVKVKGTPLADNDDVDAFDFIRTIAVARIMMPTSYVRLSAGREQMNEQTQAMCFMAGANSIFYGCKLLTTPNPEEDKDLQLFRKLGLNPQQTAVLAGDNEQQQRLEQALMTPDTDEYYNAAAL
How it was run: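 Anaerobic: BS (25 μM) in 50 mM Tris-HCl, 100 mM KCl, 5 mM DTT, pH 8.0, reconstituted 5 min with Na2S and FeCl3 (200 μM each). Flavodoxin 25 μM, its NADP+ reductase 4 μM, NADPH 1 mM and DTB 50 μM added for 5 min, then AdoMet 100 μM and candidate (500 μM). 30 min, 37 °C; biotin, dAH, MDTB by HPLC; duplicates averaged, normalised to no-inhibitor sample.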

[2] = molecular target: T1, Escherichia coli biotin synthase (BS); assay: Effect of MTA nucleosidase on BS activity in the presence of inhibitors; assay type: biochemical
[3] = molecular target: T1, Escherichia coli biotin synthase (BS); assay type: biochemical; conditions: for Ki: BS 25 μM, 30 min, 37 °C
PFL activase = PFL activase (Escherichia coli, UniProt P0A9N4); conditions: at 100 μM AdoMet; cited from earlier work
PFL activase, sequence (P0A9N4 2-246): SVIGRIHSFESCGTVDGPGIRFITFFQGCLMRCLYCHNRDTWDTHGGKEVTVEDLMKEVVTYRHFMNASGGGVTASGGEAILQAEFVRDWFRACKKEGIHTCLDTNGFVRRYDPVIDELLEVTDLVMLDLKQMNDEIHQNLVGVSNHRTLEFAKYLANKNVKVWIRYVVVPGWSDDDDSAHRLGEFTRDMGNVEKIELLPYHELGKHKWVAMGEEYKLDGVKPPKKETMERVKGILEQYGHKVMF

[4] = test system: E. coli cytosine 5-methyltransferase; conditions: cited from earlier work
[5] = molecular target: T1, Escherichia coli biotin synthase (BS); assay: Titration of BS active sites with AdoHcy in the activity assay; assay type: biochemical; conditions: extrapolation of the initial linear part of the inhibition curve
[6] = molecular target: T2, E. coli MTAN (5′-methylthioadenosine/S-adenosyl-L-homocysteine nucleosidase) (Escherichia coli, UniProt P0AF12); conditions: identical assay conditions; ref Lee et al. (32); cited from earlier work
T2 sequence (P0AF12 whole entry): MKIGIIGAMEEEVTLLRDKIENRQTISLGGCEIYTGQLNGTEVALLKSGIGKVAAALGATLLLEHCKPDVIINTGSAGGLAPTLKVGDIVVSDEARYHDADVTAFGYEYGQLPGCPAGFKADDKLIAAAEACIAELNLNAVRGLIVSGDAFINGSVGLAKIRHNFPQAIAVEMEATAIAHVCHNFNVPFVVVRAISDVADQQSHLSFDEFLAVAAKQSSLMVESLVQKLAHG

[7] = molecular target: T1, Escherichia coli biotin synthase (BS); assay: Equilibrium UV/visible titration of AdoHcy binding to reconstituted BS
[8] = molecular target: rat catechol O-methyltransferase; conditions: cited from earlier work
[9] = molecular target: T1, Escherichia coli biotin synthase (BS); assay: BS activity at varying AdoMet concentration, commercial versus pure AdoMet; assay type: biochemical; conditions: enzymatically synthesized AdoMet, Michaelis-Menten fit; BS 25 μM
[10] = cited from earlier work
[11] = molecular target: T1, Escherichia coli biotin synthase (BS); conditions: read-out: Kd AdoMet; cited from earlier work
[12] = molecular target: T2, E. coli MTAN (5′-methylthioadenosine/S-adenosyl-L-homocysteine nucleosidase); assay: MTA/AdoHcy nucleosidase activity assay; assay type: biochemical
E. coli BS = E. coli BS (Escherichia coli, UniProt P12996); conditions: high AdoMet concentration, 3 h at 37 °C; cited from earlier work
E. coli BS, sequence (P12996 whole entry): as the sequence (P12996 whole entry) above

BS = conditions: 30 μM dAH, 90 min assay; cited from earlier work
DNA methyltransferases = conditions: binding cooperatively with DNA; cited from earlier work
[13] = Ki, inhibitor alone, competitive with AdoMet

5′-methylthioadenosine [MTA]
inhibition of BS in the screen [1]: not an inhibitor

C[S+](CC[C@H](N)C(=O)[O-])C[C@H]1O[C@@H](n2cnc3c(N)ncnc32)[C@H](O)[C@@H]1O (stereo partly drawn) [(R,S)-AdoMet]
decrease of biotin production ([1]; heat-racemized AdoMet, 55 μM (R,S)-AdoMet and 100 μM (S,S)-AdoMet): ~15%

Nc1ncnc2c1ncn2[C@@H]1O[C@H](CSCC[C@H](N)C(=O)O)[C@@H](O)[C@H]1O [AdoHcy, S-adenosyl-L-homocysteine]
BS activity on addition of MTAN ([2]; MTAN 200 nM): only partially restored
decrease of BS activity ([2]; inhibitor 50 μM (each), without MTAN, BS 25 μM, 37 °C): ~ 95%
Ki ([3]; Ki AdoHcy, fit to eq 1 with a, b, c = 1 and d = 0, AdoMet 100-500 μM): ≤ 0.65 µM and 0.4 to 1.2 µM and < 0.65 µM and 0.65 µM
IC50 (PFL activase): ~20 µM
Ki [4]: 14 µM
AdoHcy equivalents (sites) per BS dimer for complete inhibition [5]: 0.85 equiv per dimer
kcat [6]: 2.6 s⁻¹
inhibition of BS in the screen [1]: no detectable biotin produced
level of MDTB intermediate relative to control ([1]; inhibitor 500 μM, 30 min assay): less MDTB than the control sample
Kd [7]: 0.54 ± 0.15 µM
AdoHcy binding sites per BS dimer ([7]; equilibrium titration, BS 50 μM): 1.5 sites per dimer
koff ([7]; read-out: koff, inhibitor dissociation): ≥ 10 s⁻¹
Ki [8]: 50 µM

C[S+](CC[C@H](N)C(=O)[O-])C[C@H]1O[C@@H](n2cnc3c(N)ncnc32)[C@H](O)[C@@H]1O (stereo partly drawn) [AdoMet, S-adenosyl-L-methionine]
Vmax [9]: 0.52 µM/min
t½ of spontaneous racemization at the sulfonium center ([10]; 37 °C): 107 h
t½ of spontaneous degradation to MTA ([10]; physiological conditions): 42 h
Kd [11]: 2.3 µM

NC(CCS)C(=O)O (centres unmarked) [Homocysteine]
inhibition of BS in the screen [1]: not an inhibitor

O=C(O)CCCC[C@@H]1SC[C@@H]2NC(=O)N[C@@H]21 [biotin]
inhibition of BS in the screen [1]: neither biotin nor iminobiotin, the guanido analogue of biotin, is a significant inhibitor

C[C@H]1O[C@@H](n2cnc3c(N)ncnc32)[C@H](O)[C@@H]1O [dAH, 5′-deoxyadenosine]
turnover rate (kcat) faster than with AdoHcy [12]: 2 fold
turnover rate (kcat) faster than with MTA [12]: 1.7 fold
weaker affinity (Km) for MTA nucleosidase as compared to MTA [12]: 5.8 fold
kcat ([12]; MTAN 12 nM, 50 mM sodium phosphate pH 7.5): 5.1 s⁻¹
Ki [3, 13]: 20 µM
enhancement of dAH inhibition by cooperative binding with methionine ([3]; excess methionine): 3 fold
IC50 (E. coli BS): ~400 µM
inhibition of biotin production (BS): ~ 90%
inhibition of BS in the screen [1]: inhibitors
concentration of MDTB intermediate relative to the control sample ([1]; inhibitor 500 μM, 30 min assay): 3–4 times

N=C1N[C@H]2[C@H](CS[C@H]2CCCCC(=O)O)N1 [iminobiotin]
inhibition of BS in the screen [1]: neither biotin nor iminobiotin, the guanido analogue of biotin, is a significant inhibitor

CSCC[C@H](N)C(=O)O [methionine]
Ki [3, 13]: 100 µM
inhibition of BS in the screen [1]: inhibitors

Nc1ncnc2c1ncn2[C@@H]1O[C@H](C[C@@H](N)CC[C@H](N)C(=O)O)[C@@H](O)[C@H]1O [sinefungin]
Ki [3, 13]: 40 to 140 µM and 75 µM
Ki (DNA methyltransferases): ~0.01 µM
inhibition of BS in the screen [1]: inhibitor with a decrease in activity comparable to that observed for dAH
level of MDTB intermediate relative to control ([1]; inhibitor 500 μM, 30 min assay): less MDTB than the control sample
